Only some compounds are listed: those with a hit (about 2.1% of all), similar ones and a draw of the others.
aDG glyco up – activators of alpha-DG glycosylation, primary screen, uHTS, Pro5-aDG cells, AlphaScreen. alpha-DG glycosylation AlphaScreen (IIH6); 0% Pro5, 100% B10-LARGE cell signal. activation, % at 10 µM. hit rate 0.22% among 360,000;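 active = activation of at least 8% versus controls, or a plate z-score of at least 8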;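 also: Pro5 are CHO cells carrying HIG-tagged alpha-DG that lacks glycosylation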
HKDC1 inhibitor – HKDC1 hexokinase inhibitors, primary screen, biochemical, fluorescence, uHTS. Q2TB90. recombinant HKDC1, G6PDH/diaphorase resazurin coupled fluorescence. inhibition, % at 20 µM. hit rate 0.16% among 340,000;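 active = inhibition above about 35% when tested at 20 µM, limit read from the data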
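Material – in-house recombinant HK5 (HKDC1) enzyme · Quantity – HKDC1 at 5 µg/mL · Buffer or medium – pH 8.0 Tris buffer with 10 mM MgCl2 · Reagent – glucose with 1 mM ATP · Dosing – single 20 µM dose · Times – reaction time 90 min, room temperature, protected from light · Technique – resorufin fluorescence at 613 nm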
Beta2AR agonist – beta2AR agonists driving receptor internalization, primary screen, cell-based, FAP fluorogen, flow cytometry | Beta-2 adrenergic receptor (Homo sapiens), P07550 | Am2.2-beta2AR cells | response, % (test concentration not listed) | hit rate 0.43% among 340,000;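 active = response above a set limit, near 3 SD of response in nonfluorescent compounds, cut at about 42% in these data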
Target sequence (P07550 whole entry, looked up): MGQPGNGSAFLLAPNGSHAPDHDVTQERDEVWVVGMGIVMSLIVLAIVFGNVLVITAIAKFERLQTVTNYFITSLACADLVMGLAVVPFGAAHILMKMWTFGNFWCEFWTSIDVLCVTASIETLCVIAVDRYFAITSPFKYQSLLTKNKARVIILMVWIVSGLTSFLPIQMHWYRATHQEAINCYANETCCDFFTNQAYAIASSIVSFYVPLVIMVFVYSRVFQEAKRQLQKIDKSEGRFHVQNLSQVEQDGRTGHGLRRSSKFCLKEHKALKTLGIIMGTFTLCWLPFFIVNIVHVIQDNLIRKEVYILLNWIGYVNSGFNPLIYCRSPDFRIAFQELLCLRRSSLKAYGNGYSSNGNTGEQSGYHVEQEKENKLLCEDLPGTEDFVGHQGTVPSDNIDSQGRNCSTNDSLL
H9c2 protect – cardioprotection against H2O2-induced cell death, primary screen, uHTS, H9c2 cells, ATPLite luminescence | hit rate 0.63% among 360,000 | H9c2 cardiomyocytes, H2O2 injury protection, 2 h | protection from H2O2 cell death, % at 20 µM;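 active = compounds giving at least 50% protection of heart cells from peroxide-induced death in the single-dose screen, raw or plate-pattern-corrected value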
UCH37 inh – inhibitors of human UCH37 deubiquitinase, primary screen, biochemical, Ub-AMC cleavage, fluorescence; hit rate 0.33% among 330,000; Ubiquitin carboxyl-terminal hydrolase isozyme L5 (Homo sapiens), Q9Y5K5; inhibition, % (test concentration not listed); AID 588478, 2011; purified proteasome/UCH37;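 active = mean inhibition over replicate wells above about 20%, limit read from the data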
Target sequence (Q9Y5K5 whole entry, looked up): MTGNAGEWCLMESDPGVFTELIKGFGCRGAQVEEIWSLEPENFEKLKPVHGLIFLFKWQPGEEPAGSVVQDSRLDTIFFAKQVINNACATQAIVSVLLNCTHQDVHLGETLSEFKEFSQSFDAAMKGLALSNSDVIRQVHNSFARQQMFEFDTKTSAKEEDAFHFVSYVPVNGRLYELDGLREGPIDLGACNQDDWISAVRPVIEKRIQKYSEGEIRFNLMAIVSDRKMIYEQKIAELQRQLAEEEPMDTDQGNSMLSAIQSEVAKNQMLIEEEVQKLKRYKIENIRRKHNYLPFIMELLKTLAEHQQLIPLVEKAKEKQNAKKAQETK
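Material: human UCH37 enzyme supplied as purified proteasome complex / Amount: 0.15 nM proteasome as dispensed / Buffer or medium: pH 7.4 Tris-HCl (50 mM) with ovalbumin, ATP-MgCl2, DTT / Times: preincubation 30 min, reaction 25 min, room temperature / Technique: AMC fluorescence from Ub-AMC cleavage, excitation 355 nm, emission 460 nm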
PfG6PD inh – PfG6PD enzyme inhibitors, primary screen, biochemical, fluorescence intensity, uHTS; glucose-6-phosphate dehydrogenase-6-phosphogluconolactonase (Plasmodium falciparum 3D7); PfGluPho enzyme, NADPH resazurin-diaphorase fluorescence; inhibition, % at 20 µM; hit rate 0.78% among 350,000; AID 504690, 2011;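 active = inhibition reaching at least a set limit at 20 µM in the primary screen, cut at about 59% in these data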
UCH37 reconfirm – retest of human UCH37 deubiquitinase inhibitors, confirmation, biochemical, Ub-AMC cleavage rate, fluorescence | shares compounds with UCH37 inh | Proteasome-bound UCH37 | inhibition, % at 20 µM | hit rate 27% among 480 | AID 624100, 2012;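 active = average inhibition over replicates above about 50%, so the earlier screening hit is confirmed, limit read from the data; inactive = the rest, counted as false positives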;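 also: based on cleavage rate fitted by regression over a 30 min kinetic read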
Hits are given with their value; 0 = inactive; - = no result given.

SMILES | aDG glyco up | HKDC1 inhibitor | Beta2AR agonist | H9c2 protect | UCH37 inh | PfG6PD inh | UCH37 reconfirm
N#C/C(=C/c1ccc(N2CCOCC2)o1)C(=O)NC1CCCCC1 | 0 | 0 | 0 | 0 | 27 | 0 | 0
NC(=NO)c1nc(N2CCCC2)nc(N(c2ccccc2)c2ccccc2)n1 | - | - | - | - | 0 | - | -
COc1cc(Cl)c(C)cc1NC(=O)COC(=O)CCc1nc2ccccc2c(=O)[nH]1 | 0 | 0 | 0 | 0 | 0 | 0 | -
CCCOc1ccc(/C(O)=C2/C(=O)C(=O)N(CCN(C)C)C2c2ccc(O)c(OC)c2)cc1 (stereo not drawn) | 0 | 0 | 0 | 0 | 22 | 0 | 0
COc1cc(C=NNc2ccccc2)ccc1OC(=O)c1cccs1 | - | - | - | - | 0 | - | -
CN(CC(=O)Nc1ccccc1Cl)C(=O)COC(=O)c1ccc([N+](=O)[O-])s1 | 0 | 0 | 0 | 0 | 76 | 0 | 0
COC(=O)c1ccc(C=NN2CCN(Cc3ccc(C)cc3)CC2)cc1 | - | - | - | - | 0 | - | -
CC(OC(=O)c1ccc([N+](=O)[O-])s1)C(=O)Nc1ncc(Cl)cc1Cl (stereo not drawn) | 0 | 0 | 0 | 0 | 58 | 0 | 0
O=C(COC(=O)c1ccc([N+](=O)[O-])o1)NC1CCCCC1 | 0 | 0 | 0 | 0 | 26 | 0 | 0
CC(=O)c1ccc(NC2=C(N3CCOCC3)C(=O)c3ccccc3C2=O)cc1 | 0 | 0 | 0 | 0 | 32 | 0 | 51
Cc1noc(C)c1COC(=O)[C@H](C)NS(=O)(=O)c1ccc(Cl)c(Cl)c1 | 0 | 0 | 0 | 0 | 0 | 0 | -
Cc1ccc(C)c(-n2nnnc2SCC(=O)NCCC2=CCCCC2)c1 | 0 | 0 | 0 | 0 | 59 | 0 | 0
COc1ccc(C(C)=NNC(=O)c2nnn(-c3nonc3N)c2-c2cccs2)cc1OC | - | - | - | - | 0 | - | -
C=CCc1ccccc1OCCOc1ccc([N+](=O)[O-])cc1C=NNC(N)=O | - | - | - | - | 0 | - | -
COc1ccccc1/C=N/n1cnnc1 | 0 | 0 | 0 | 0 | - | 0 | -
CC(=O)N(C1=C(N)C(=O)c2ccccc2C1=O)C(C)C | 0 | 0 | 0 | 0 | 26 | 0 | 0
COc1cc(C=NNC(=O)c2ccc3c(c2)OCO3)ccc1O | - | - | - | - | 0 | - | -
CC(=O)Nc1ccc(SCC(=O)c2cc(C)n(C)c2C)cc1 | 0 | 0 | 0 | 0 | 43 | 0 | 0
COc1ccc2c(C=NNc3ccc(C(=O)O)cc3)c[nH]c2c1 | - | - | - | - | 0 | - | -
CSc1nc(Oc2ccc(Cl)cc2)c2sccc2n1 | 0 | 0 | 0 | 0 | 36 | 0 | 0
CC(=O)NC1=C(NC2CCS(=O)(=O)C2)C(=O)c2ccccc2C1=O (stereo not drawn) | 0 | 0 | 0 | 0 | 28 | 0 | 0
O=C(COC(=O)c1ccc([N+](=O)[O-])s1)NCCc1ccccc1 | 0 | 0 | 0 | 0 | 81 | 0 | 0
CCOC(=O)c1c(NC(=O)C(=O)NN=C(C)c2ccc(OC)cc2)sc2c1CCCCC2 | - | - | - | - | 0 | - | -
COc1cc(OC)c2c(c1)C(=O)c1cc(OC)cc(OC)c1C2=O | 0 | 0 | 0 | 0 | 43 | 0 | 0
CCOC(=O)C1CCCc2c1[nH]c1c(C(N)=O)cccc21 (stereo not drawn) | 0 | 0 | 0 | 0 | 53 | 0 | 0
SMILES | aDG glyco up | HKDC1 inhibitor | Beta2AR agonist | H9c2 protect | UCH37 inh | PfG6PD inh | UCH37 reconfirm
O=C(COC(=O)c1ccc([N+](=O)[O-])s1)NCc1ccc(F)cc1 | 0 | 0 | 0 | 0 | 65 | 0 | 0
Cc1nn(-c2cccc(Cl)c2)nc1C(=O)Nc1cccc(C(=O)NC2CC2)c1 | 0 | 0 | 0 | 0 | 0 | 0 | -
COC(=O)c1cc(S(=O)(=O)N2CCOCC2)c(Cl)cc1N1CCOCC1 | 0 | 0 | 0 | 0 | 0 | 0 | -
CC(C)(C)OC(=O)NCc1ccc(CNC(=O)c2[nH]cnc2C(=O)NC2CCN(C(=O)OC(C)(C)C)CC2)cc1 | 0 | 0 | 0 | 0 | 39 | 0 | 0
O=C(O)c1ccc(NN=C/C=C/c2ccc([N+](=O)[O-])o2)cc1 | - | - | - | - | 30 | - | 0
O=C(NNc1cc(N2CCOCC2)nc(N2CCOCC2)n1)c1ccc([N+](=O)[O-])cc1 | 0 | 0 | 0 | 0 | 26 | 0 | 0
CC1Cc2ccccc2N1C(=O)COC(=O)c1ccc([N+](=O)[O-])o1 (stereo not drawn) | 0 | 0 | 0 | 0 | 26 | 0 | 0
S=C(Nc1ccc(Nc2ccccc2)cc1)Nc1ccccn1 | 9.4 | 0 | 0 | 0 | 46 | 0 | 0
O=C(COC(=O)c1ccc([N+](=O)[O-])s1)NNC(=O)c1ccccc1 | 0 | 0 | 0 | 0 | 80 | 0 | 0
Cc1ccc(-c2nc3ncccc3o2)cc1NC(=O)c1cccs1 | 0 | 0 | 0 | 0 | 0 | 0 | -
CN(C)C=Nc1sc2c(c1C#N)CCCC2 | - | - | - | - | 0 | - | -
Cc1nn(-c2ccccc2)c(Cl)c1C=NNc1nc2ccccc2n1C | - | - | - | - | 0 | - | -
CC12CCC(CC1=NO)C2(C)C (stereo not drawn) | - | - | - | - | 0 | - | -
Cc1n[nH]c(=S)n(N=Cc2cccs2)c1=O | - | - | - | - | 0 | - | -
O=C(CSc1nnc(-c2ccncc2)o1)Nc1cc(F)ccc1F | 0 | 0 | 0 | 0 | 0 | 0 | -
C[C@@H]1CCCCO[C@@H](CN(C)C(=O)Nc2ccccc2)[C@@H](C)CN([C@H](C)CO)C(=O)c2cc(N(C)C)ccc2O1 | 0 | - | - | 0 | - | 0 | -
CC(=O)c1cccc(Nc2nc(-c3sc(C)nc3C)cs2)c1 | 0 | 0 | 0 | 0 | 0 | 0 | -
COc1cc(CNc2ccc3[nH]c(=O)[nH]c3c2)ccc1OCc1c(F)cccc1Cl | 0 | 0 | 0 | 0 | 0 | 0 | -
O=C(NC1CCCCC1)C(c1cccs1)N(Cc1cccs1)C(=O)c1cccs1 (stereo not drawn) | 0 | 0 | 0 | 0 | 0 | 0 | -
Cc1ccc(C(=O)NN=Cc2cc(Br)c(Br)o2)cn1 | - | - | - | - | 28 | - | 0
COc1cc(NC(=S)NC2CC(C)(C)NC(C)(C)C2)c(OC)cc1Cl | 0 | 0 | 0 | 0 | 39 | 0 | 0
O=C(Nc1ccccc1Cl)c1c(F)c(F)c(F)c(F)c1F | 0 | 0 | 0 | 0 | 0 | 0 | -
Cc1oc2c(c1C(=O)O)C(=O)c1ccccc1C2=O | 0 | 0 | 0 | 0 | 49 | 0 | 0
Cc1cccc(OCC(=O)ON=C(N)c2ccccn2)c1 | - | - | - | - | 0 | - | -
O=c1cc(-c2ccco2)nc(-c2cccs2)o1 | 0 | 0 | 0 | 0 | 43 | 0 | 0
O=C(Cc1ccc(NS(=O)(=O)c2ccc(Cl)c(Cl)c2)cc1)NCCN1CCOCC1 | 0 | 0 | 0 | 0 | 0 | 0 | -
Cc1nc(N2CCN(S(=O)(=O)c3ccccc3)CC2)c2c3c(sc2n1)CC(C)CC3 (stereo not drawn) | 0 | 0 | 0 | 0 | - | 0 | -
COc1ccc(-c2cn3ccccc3n2)cc1[N+](=O)[O-] | 0 | 0 | 0 | 0 | 46 | 0 | 0

Screening data: PubChem, several laboratories
